Compound activity from PubChem.
Rows were chosen to be rich in hits. Some 1.1% of all compounds tested hit in one or more screens of this group.
KLK5 inh – human KLK5 protease inhibitors, primary screen, biochemical, 1536-well. inhibition, % at 5 µM. AID 873, 2007. 0.59% of 210,000 active. recombinant hK5, fluorogenic AMC substrate cleavage;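 active = inhibition of 40% or more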;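 also: 0% = enzyme controls without compound and 100% = no-enzyme blanks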
Target sequence (Q9Y337 67-293 limits assumed): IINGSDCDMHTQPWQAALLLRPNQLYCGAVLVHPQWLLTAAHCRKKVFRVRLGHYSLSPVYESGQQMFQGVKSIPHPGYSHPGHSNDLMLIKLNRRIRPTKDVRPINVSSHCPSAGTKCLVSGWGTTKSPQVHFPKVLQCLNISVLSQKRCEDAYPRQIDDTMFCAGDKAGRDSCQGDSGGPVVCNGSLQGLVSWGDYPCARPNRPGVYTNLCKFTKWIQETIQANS
FXIIa inh – human FXIIa protease inhibitors, primary screen, biochemical, 1536-well; Coagulation factor XII (Homo sapiens), P00748; purified FXIIa, Boc-QGR-AMC fluorogenic substrate, 2 h; inhibition, % at 5 µM; 0.3% of 220,000 active; in the data active = inhibition above about 40%;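 also: 0% = enzyme with no compound and 100% = blank without enzyme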
Furin inh – human furin inhibitors, primary screen, biochemical, fluorescence intensity; 0.061% of 220,000 active; inhibition, % at 20 µM or 30 µM; purified furin, fluorogenic substrate cleavage; P09958; in the data active = inhibition above about 25%
thrombin 1536 – human alpha-thrombin inhibitors, primary screen, counter-screen for coagulation protease inhibitor project, biochemical, 1536-well, fluorogenic AMC substrate; 0.26% of 220,000 active; inhibition, % at 5 µM; Boc-VPR-AMC fluorogenic substrate cleavage; Prothrombin (Homo sapiens), P00734;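 active = inhibition at or above 40%; inactive = inhibition below 40%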;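 also: 0% = enzyme with no compound and 100% = wells without enzyme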
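Material: human alpha-thrombin protein. Incubation: reaction at ambient temperature. Technique: fluorescence of released AMC, ex 355 nm, em 460 nm. Control set: no-compound enzyme wells and no-enzyme blanks. Also added: Boc-VPR-AMC substrate, 15 µM final. Buffer or medium: pH 7.5 Tris (50 mM) with NaCl 150 mM, Tween 20 0.05%.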
FXIa inh 1536 – human FXIa protease inhibitors, primary screen, biochemical, 1536-well; Coagulation factor XI (Homo sapiens), P03951; purified FXIa, Boc-Glu-Ala-Arg-AMC fluorogenic substrate; inhibition, % at 5 µM; AID 798, 2007; 0.14% of 220,000 active;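 active = inhibition of at least 40%; inactive = inhibition below 40%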;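 also: fluorescence of freed AMC excited at 355 nm; 0% = enzyme without compound and 100% = no enzyme blank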
* hit, by the source's call; · = no result shown.

SMILES	KLK5 inh	FXIIa inh	Furin inh	thrombin 1536	FXIa inh 1536
Cc1ccc(C(=O)N/C(=C/c2ccc(-c3cccc([N+](=O)[O-])c3)o2)C(=O)NC(C)(C)C)cc1	-13	43*	7	-7	33
Cc1ccc(C)c(S(=O)(=O)NCCCN2CCOCC2)c1	33	24	-7	42*	31
CC(C)Cn1c(-c2csc3c2CCCC3)n[nH]c1=S	-31	15	-10	4	-2
Cc1ccc(N(C(=O)Cn2nnc(-c3ccc(F)cc3)n2)C(C(=O)NC(C)(C)C)c2ccncc2)cc1 (stereo unspecified)	-4	2	-14	-11	-3
O=S1(=O)CCN(C(CCO)c2cccc(C(F)(F)F)c2)CC1 (stereo unspecified)	-11	4	-4	-10	-5
CSc1nc2c(cc1C#N)CCC2	0	9	-17	0	0
O=C(OCC(=O)N1CCCc2ccccc21)c1cnc(Cl)c(Cl)c1	-9	5	-3	-2	15
COc1ccc(CC(=O)NCCC(C)C)cc1S(=O)(=O)N1CCOCC1	4	4	-37	-14	2
CCc1cccc(C)c1NC(=S)N(Cc1cccnc1)Cc1ccco1	-16	-2	-20	-5	-8
COc1ccc(C2=CSC3=NCCN23)cc1F	36	101*	-8	14	4
CCOC(=O)N1CCN(C(=O)C2CCC(CNS(=O)(=O)c3ccccc3)CC2)CC1 (stereo unspecified)	-4	4	-16	5	-3
O=S(=O)(c1ccccc1)N1CCN(c2nnnn2-c2ccccc2)CC1	63*	31	-23	16	4
COC(=O)c1c(SCC(=O)Nc2ccc(C)cc2)nc(=O)[nH]c1C	74*	26	1	34	29
COc1ccc(CN2CCN(C(=O)C3CCC(CNS(=O)(=O)c4ccccc4)CC3)CC2)c(OC)c1OC (stereo unspecified)	21	101*	-21	26	28
CCN(CC)c1ccc(NC(=O)C2=CCN(S(=O)(=O)c3ccc(F)cc3)CC2)c(C)c1	-13	-5	-15	-2	-5
CN(CC(=O)Nc1ccccc1Sc1ccccc1)C1CCCCC1	-15	1	-26	4	1
CNC(=O)/C(C#N)=C/c1c(N(Cc2ccccc2)Cc2ccccc2)nc2c(C)cccn2c1=O	49*	24	-4	25	10
CC(=O)NC1(C(F)(F)F)NC(=O)N(c2ccc(F)cc2)C1=O (stereo unspecified)	-3	3	-24	-6	-5
CC(C)NC(=O)CSc1nc(-c2ccccc2)cs1	21	26	-16	40*	46*
Oc1ccc(NC(=S)Nc2ccc(O)cc2)cc1	-2	8	-8	-3	-4
CC(=O)Nc1ccc2sccc2c1	-11	1	-9	-13	-3
CCOC(=O)CN1CC23C=CC(O2)C(C(=O)Nc2ccc(OCC)cc2)C3C1=O (stereo unspecified)	43*	15	-21	4	7
CCOC(=O)c1c(-c2ccc(C)cc2)csc1NC(=O)CCN1CCOCC1	23	11	-13	42*	6
Cc1ccc2c(c1)CC1(CN2C)C(=O)OC2(CCCCC2)OC1=O	-20	14	-6	61*	15
O=C1CC(SCc2nc3ccccc3[nH]2)C(=O)N1c1ccc(F)cc1 (stereo unspecified)	54*	6	-11	25	-11
SMILES	KLK5 inh	FXIIa inh	Furin inh	thrombin 1536	FXIa inh 1536
O=C(NCc1ccccn1)c1cn(-c2ccccc2)nc1-c1ccc(Cl)cc1	21	-4	-12	58*	-9
Cc1sc2c(c1C)C(=O)NC(c1cccc(O)c1)N2 (stereo unspecified)	-16	16	-19	2	40*
CCOC(=O)c1cn(CC2CC2)c2cc(F)c(F)cc2c1=O	-1	2	-19	-3	-4
Cc1[nH]c(=O)[nH]c(=O)c1/C=N/NC(=O)[C@@H](NC(=O)OC(C)(C)C)C(C)C	-45	2	-14	-2	-4
C/C(=N\NC(=S)NCc1ccccc1)c1ccc(C#N)cc1	54*	32	-10	17	24
N/C(=N\NC(=O)c1cccs1)c1cc2cc(Cl)ccc2oc1=O	-7	6	-27	-2	-2
CCOc1ccc(OCC)c(NC(=O)C2CCCN(S(=O)(=O)c3cnc[nH]3)C2)c1 (stereo unspecified)	11	5	-36	40*	9
CCN1C(=O)/C(=C/C2=Cc3ccccc3OC2C)SC1=S (stereo unspecified)	12	11	-22	1	1
COCCCNC(=O)C(F)(F)C(F)(F)C(=O)NCCCOC	122*	27	-28	9	19
Cc1nn(C(C)C)c(C)c1CN1CCCC(CCC(=O)NCc2ccccc2F)C1 (stereo unspecified)	·	5	-41	0	-3
O=C1CCCc2c1[nH]c1c(Br)cccc21	11	-6	-11	-3	-9
CCn1cc(C(=O)NCc2ccco2)c(=O)c2cc(S(=O)(=O)N3CCCC3)ccc21	1	10	-23	83*	3
O=C(CCSc1ccccc1)N1CCOCC1	1	12	-10	-2	10
CCC(=O)N(Cc1cc(=O)[nH]c2ccccc12)c1ccc(C)cc1	-10	4	-20	-2	-8
CCC(=O)Nc1cccc(-c2nc3ccccc3c(=O)o2)c1	47*	18	-1	6	13
COc1ccc(O)c(/C=N/NC(=O)c2cc(=O)[nH]c3ccccc23)c1	14	66*	-6	20	37
NC(=O)N/N=C/C=C/c1ccccc1	17	13	-3	42*	16
O=C(CNC(=S)N(Cc1ccccc1)Cc1cccnc1)N1CCOCC1	-2	6	-22	-1	0
COc1cscc1C(=O)O	27	3	-14	-5	-10
Cc1cc(C)c2nc(C)cc(Nc3ccc(C(=O)N(C)C)cc3)c2c1	4	11	16	3	-2
COc1cc(C(=O)N[C@H](C(=O)NC2CCCCCC2)C(C)C)cc(OC)c1OC	44*	8	-21	2	8
Nc1nnc(SCCCC(=O)c2ccccc2)s1	17	-2	-10	46*	-11
COC(=O)c1ccc(NC(=S)Nc2ccc(O)cc2)cc1	33	61*	-8	14	28
COc1ccc(Cn2nnnc2C(c2ccccc2Cl)N2CCC(C(N)=O)CC2)cc1 (stereo unspecified)	-11	3	2	-1	-4
CCOc1ccc(CO/N=C/c2c(C)[nH]c(=O)[nH]c2=O)cc1	-2	4	-25	1	-5
CCSc1nc2cc(OC)c(OC)cc2c(=O)n1CC	66*	22	-14	24	17
O=C(C[n+]1cccc(CNC(=O)c2ccc(OC(F)F)cc2)c1)Nc1cc(C(F)(F)F)ccc1Cl	61*	24	-21	36	10
CCOC(=O)COc1ccc2nsnc2c1Cl	102*	-8	-19	4	-5
